5 compounds from ChEMBL document CHEMBL4261545, “Extraction of antioxidant and antiproliferative ingredients from fruits of Rubus chingii Hu by active tracking guidance” (Medchemcomm, 2017) can be followed below.

In brackets after ≈: the same amount, converted by molar mass. Activity calls are given as the source filed them. No cut-off for these calls is given here.

For assay [1], the system named is HepG2. Briefly: Cytotoxicity against human HepG2 cells after 24 hrs by MTT assay. Type of assay: functional, cell-based. The method in brief:
(§1)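 Cells grown in DMEM with 10% heat-inactivated FBS, penicillin and streptomycin at 37 °C, 5% CO2. Seeded 5×10^4 cells per well and treated 24 h after seeding. Samples dissolved in DMSO and diluted in medium, final DMSO under 0.1% (v/v). After 24 h exposure, MTT (0.5 mg mL-1) was added for 4 h at 37 °C and absorbance read at 490 nm. Inhibition % = (1 − ODsample/ODcontrol)×100, run in triplicate.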

In assay [2] the test system is Bel-7402. The assay can be described thus: Cytotoxicity against human Bel7402 cells after 24 hrs by MTT assay. Type of assay: functional, cell-based. The method, boiled down: as §1
(Tetrazolium dyes change colour on reduction, which living cells bring about.)

In assay [3] the test system is A549. Briefly: Cytotoxicity against human A549 cells after 24 hrs by MTT assay. Type of assay: functional, cell-based. The method in brief:
as §1

In assay [4] the test system is MCF7. Briefly: Cytotoxicity against human MCF7 cells after 24 hrs by MTT assay. Type of assay: functional, cell-based. The method, boiled down: as §1
Assay [5] deals with HepG2. The assay can be described thus: Cytotoxicity against human HepG2 cells assessed as inhibition of cell proliferation at 100 ug/ml after 24 hrs by MTT assay relative to control. Type of assay: functional. The method in brief:
(§2)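 Cells (from the CAS cell bank) were grown in DMEM with 10% heat-inactivated FBS, penicillin and streptomycin at 37 °C under 5% CO2. They were seeded at 5×10^4 cells/well and treated 24 h later. Samples were dissolved in DMSO and diluted in medium (final DMSO <0.1%) for 24 h. MTT (0.5 mg/mL) was added for 4 h at 37 °C and A490 read. Inhibition = (1 − OD sample/OD control)×100, in triplicate.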

Assay [6] has as its system Bel-7402. Briefly: Cytotoxicity against human Bel7402 cells assessed as inhibition of cell proliferation at 100 ug/ml after 24 hrs by MTT assay relative to control. Type of assay: functional. Particulars: for inhibition at 100 µg/mL: Bel-7402, 24 h. The method in brief:
as §1

In assay [7] the test system is A549. The assay can be described thus: Cytotoxicity against human A549 cells assessed as inhibition of cell proliferation at 100 ug/ml after 24 hrs by MTT assay relative to control. Type of assay: functional. The method, boiled down:
as §2

Assay [8] concerns MCF7. The assay can be described thus: Cytotoxicity against human MCF7 cells assessed as inhibition of cell proliferation at 100 ug/ml after 24 hrs by MTT assay relative to control. Type of assay: functional. The method, boiled down:
as §2

For assay [9], the system named is MCF7. Briefly: Induction of morphological changes in human MCF7 cells after 24 hrs by phase contrast microscopic method. Type of assay: functional, cell-based. The method in brief: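 MCF-7 cells were kept in DMEM with 10% heat-inactivated FBS at 37 °C, 5% CO2, exposed to compound for 24 h, then examined for morphological changes by phase-contrast microscopy.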

Take `CC[C@H](CC[C@@H](C)[C@H]1CC[C@H]2[C@@H]3CC=C4C[C@@H](O[C@@H]5O[C@H](CO)[C@@H](O)[C@H](O)[C@H]5O)CC[C@]4(C)[C@H]3CC[C@]12C)C(C)C`: the Activity result in the assay with HepG2 [1], in the assay with Bel-7402 [2], in the assay with A549 [3] and in the assay on MCF7 [4] was “Dose-dependent effect” in each case.
Turning to `C[C@@]12CCC[C@@](C)(C(=O)O)[C@H]1CC[C@@]13C[C@@H](CC[C@H]12)[C@](O)(CO)C3`, the Activity entry in the assay with HepG2 [1], in the assay on Bel-7402 [2], in the assay on A549 [3] and in the assay on MCF7 [4] was “Dose-dependent effect” in each case.
Usually inhibition stands for the change of the read-out against control, counted positive when it falls. With `O=c1[nH]cc(F)c(=O)[nH]1`, the inhibition result in the assay on HepG2 [5], with Bel-7402 [6], with A549 [7] and with MCF7 [8] was “Active” throughout.
As to `CC1(C)CC[C@]2(C(=O)O)CC[C@]3(C)C(=CC[C@@H]4[C@@]5(C)CC[C@H](O)C(C)(C)[C@@H]5CC[C@]43C)[C@@H]2C1` [OLEANOLIC_ACID], the Activity entry in the assay with HepG2 [1], in the assay on Bel-7402 [2], in the assay on A549 [3] and with MCF7 [4] was “Dose-dependent effect” in each case. In the assay on Bel-7402 [6], the inhibition at 100 µg/mL was 55.2%.
One may read the IC50 as the concentration at which inhibition is half-maximal. A high value points to weaker potency. With `C[C@@H]1CC[C@]2(C(=O)O)CC[C@]3(C)C(=CC[C@@H]4[C@@]5(C)C[C@@H](O)[C@H](O)C(C)(C)[C@@H]5CC[C@]43C)[C@@H]2[C@]1(C)O` [TOMENTIC ACID], the Activity result with HepG2 [1], with Bel-7402 [2], with A549 [3] and in the assay on MCF7 [4] was “Dose-dependent effect” throughout. Moreover, the IC50 in the assay on HepG2 [1] (HepG2, 24 h) stood at 40.6 mg/L (≈ 83 µM); in the assay on Bel-7402 [2] (Bel-7402, 24 h) it was 54.2 mg/L (≈ 111 µM); in the assay on A549 [3] (A549, 24 h) it was 62.4 mg/L (≈ 128 µM); in the assay on MCF7 [4] (MCF7, 24 h), 24.2 mg/L (≈ 49.6 µM). Also, the inhibition at 100 µg/mL in the assay with HepG2 [5] (HepG2, 24 h) came to 82.8%; in the assay with Bel-7402 [6] it was 80.2%; in the assay on A549 [7] (A549, 24 h) it was 72.4%; with MCF7 [8] (MCF7, 24 h), 91.8%. In addition, the result with MCF7 [9] was Active.
